ChEMBL document CHEMBL4190389, “Synthesis and activity of di- or trisubstituted N-(phenoxyalkyl)- or N-{2-[2-(phenoxy)ethoxy]ethyl}piperazine derivatives on the central nervous system” (Bioorg Med Chem Lett, 2018)
Calls of active or inactive are those of the source. The rule behind the calls is not given here.

Key:
Mus musculus [1] = experiment: Anxiolytic-like activity in Albino Swiss CD-1 mouse assessed as increase in number of punished crossings at 1.25 mg/kg, ip administered for 30 mins prior to test measured for 1 min by four-plate test; format: functional, organism-based
Outline: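 Four-plate test in mice; compounds or clorazepate given i.p. 30 min before testing, vehicle 0.9% NaCl; read-out was number of punished crossings; mean ± SEM, n = 8–10 mice per group; doses compared with one-way statistics (F) against vehicle.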

[2] = biological target: T1, 5-hydroxytryptamine receptor 1A (Homo sapiens) (UniProt P08908); experiment: Displacement of [3H]8-OH-DPAT from recombinant human 5-HT1A receptor expressed in HEK293 cell membranes at 10^-5 M after 60 mins by liquid scintillation counting method
T1 sequence (whole entry): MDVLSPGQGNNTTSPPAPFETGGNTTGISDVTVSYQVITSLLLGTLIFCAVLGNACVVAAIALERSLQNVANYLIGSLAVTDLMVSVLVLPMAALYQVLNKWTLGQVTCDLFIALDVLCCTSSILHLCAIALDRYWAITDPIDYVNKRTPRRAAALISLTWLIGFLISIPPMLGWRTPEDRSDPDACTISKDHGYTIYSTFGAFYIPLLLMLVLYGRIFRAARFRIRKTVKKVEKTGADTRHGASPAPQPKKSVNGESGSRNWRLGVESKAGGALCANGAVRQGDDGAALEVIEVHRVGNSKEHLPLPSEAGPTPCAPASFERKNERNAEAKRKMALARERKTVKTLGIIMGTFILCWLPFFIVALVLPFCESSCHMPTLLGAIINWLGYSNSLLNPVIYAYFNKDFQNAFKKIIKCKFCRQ

[3] = biological target: 5-hydroxytryptamine receptor 2A (Homo sapiens, UniProt P28223); experiment: biochemical; format: cell-based, HEK293;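 also: radioligand displacement of [3H]ketanserin binding at human 5-HT2A receptor in membranes from HEK293 cells, 60 min incubation, read by liquid scintillation counting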
[4] = biological target: 5-hydroxytryptamine receptor 6 (Homo sapiens, UniProt P50406); experiment: Displacement of [3H]LSD from recombinant human 5-HT6 receptor expressed in CHO cells cell membranes after 60 mins by liquid scintillation counting method
Mus musculus [5] = experiment: Antidepressant-like activity in Albino Swiss CD-1 mouse assessed as immobility time at 10 mg/kg, ip administered 30 mins prior to test measured for last 4 mins of 6 mins observation by forced swim test (reference value: 153.9 to 201.9 secs); format: functional
D(2) dopamine receptor = D(2) dopamine receptor (Homo sapiens, UniProt P14416); experiment: Displacement of [3H]methylspiperonee from recombinant human D2 receptor expressed in HEK293 cell membranes at 10^-5 M after 60 mins by liquid scintillation counting method
Mus musculus [6] = experiment: Anxiolytic-like activity in Albino Swiss CD-1 mouse assessed as increase in number of punished crossings at 10 mg/kg, ip administered for 30 mins prior to test measured for 1 min by four-plate test; format: functional, organism-based
Outline: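 Four-plate test in mice, i.p., 30 min before test; vehicle 0.9% NaCl; doses 1.25–10 mg/kg; number of punished crossings counted; mean ± SEM, n = 8–10 mice per group; ANOVA F statistics.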

[7] = biological target: T2, 5-hydroxytryptamine receptor 7 (Homo sapiens, UniProt P34969); experiment: biochemical; format: cell-based, CHO
Mus musculus [8] = experiment: Antidepressant-like activity in Albino Swiss CD-1 mouse assessed as immobility time at 20 mg/kg, ip administered 30 mins prior to test measured for last 4 mins of 6 mins observation by forced swim test (reference value: 153.9 to 201.9 secs); format: functional
[9] = biological target: T3, Alpha-1A adrenergic receptor (Homo sapiens) (UniProt P35348); experiment: Displacement of [3H]prazosin from recombinant human alpha1 adrenoceptor expressed in CHO cell membranes at 10^-5 M after 30 mins by liquid scintillation counting method
T3 sequence (whole entry): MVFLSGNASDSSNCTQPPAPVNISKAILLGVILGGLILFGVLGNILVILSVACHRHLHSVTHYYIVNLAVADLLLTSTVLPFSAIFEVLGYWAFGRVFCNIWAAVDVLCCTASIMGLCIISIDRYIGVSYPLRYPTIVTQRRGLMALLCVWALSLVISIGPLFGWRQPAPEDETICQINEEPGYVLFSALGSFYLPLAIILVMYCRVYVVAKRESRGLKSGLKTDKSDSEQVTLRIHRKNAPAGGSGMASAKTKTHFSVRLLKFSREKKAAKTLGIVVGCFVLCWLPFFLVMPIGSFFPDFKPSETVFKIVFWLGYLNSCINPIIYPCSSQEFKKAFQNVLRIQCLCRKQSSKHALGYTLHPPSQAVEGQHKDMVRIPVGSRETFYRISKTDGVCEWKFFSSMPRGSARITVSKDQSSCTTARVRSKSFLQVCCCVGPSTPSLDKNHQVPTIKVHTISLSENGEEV

Mus musculus [10] = experiment: Antidepressant-like activity in Albino Swiss CD-1 mouse assessed as immobility time at 5 mg/kg, ip administered 30 mins prior to test measured for last 4 mins of 6 mins observation by forced swim test (reference value: 153.9 to 201.9 secs); format: functional
Mus musculus [11] = experiment: Toxicity in Albino Swiss CD-1 mouse assessed as effect on locomotory activity at 5 to 10 mg/kg, ip administered for 30 mins prior to test measured for 1 min; format: organism-based; conditions: in vivo
Outline: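 Mice dosed i.p. 30 min before test; vehicle groups received 0.9% NaCl. Spontaneous locomotion scored as number of crossings during a 1-min session. Each dose compared with its own vehicle group by Student t-test; mean ± SEM, n = 8–10 mice per group.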

[12] = biological target: T2, 5-hydroxytryptamine receptor 7; experiment: Antagonist activity at human 5-HT7 receptor expressed in CHO-K1 cells assessed as decrease in serotonin-induced cAMP level after 1 hr by TR-FRET assay relative to control; format: functional, cell-based
[13] = biological target: T2, 5-hydroxytryptamine receptor 7; experiment: Agonist activity at human 5-HT7 receptor expressed in CHO-K1 cells assessed as increase in serotonin-induced cAMP level after 1 hr by TR-FRET assay relative to serotonin; format: functional, cell-based

T2 sequence (P34969 whole entry): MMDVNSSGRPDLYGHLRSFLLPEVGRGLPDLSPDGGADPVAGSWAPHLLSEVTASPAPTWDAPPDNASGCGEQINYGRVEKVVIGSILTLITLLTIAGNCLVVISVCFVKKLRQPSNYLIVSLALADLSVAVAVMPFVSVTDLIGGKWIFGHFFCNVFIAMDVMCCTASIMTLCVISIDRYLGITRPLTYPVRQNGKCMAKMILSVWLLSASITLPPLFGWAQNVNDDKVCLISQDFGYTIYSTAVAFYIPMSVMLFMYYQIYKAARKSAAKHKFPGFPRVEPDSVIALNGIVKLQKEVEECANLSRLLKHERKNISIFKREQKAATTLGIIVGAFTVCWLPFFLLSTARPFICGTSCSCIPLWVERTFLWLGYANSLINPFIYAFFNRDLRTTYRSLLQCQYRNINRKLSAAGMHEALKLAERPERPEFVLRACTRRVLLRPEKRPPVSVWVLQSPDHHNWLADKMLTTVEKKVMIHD
Sequence of D(2) dopamine receptor (P14416 whole entry): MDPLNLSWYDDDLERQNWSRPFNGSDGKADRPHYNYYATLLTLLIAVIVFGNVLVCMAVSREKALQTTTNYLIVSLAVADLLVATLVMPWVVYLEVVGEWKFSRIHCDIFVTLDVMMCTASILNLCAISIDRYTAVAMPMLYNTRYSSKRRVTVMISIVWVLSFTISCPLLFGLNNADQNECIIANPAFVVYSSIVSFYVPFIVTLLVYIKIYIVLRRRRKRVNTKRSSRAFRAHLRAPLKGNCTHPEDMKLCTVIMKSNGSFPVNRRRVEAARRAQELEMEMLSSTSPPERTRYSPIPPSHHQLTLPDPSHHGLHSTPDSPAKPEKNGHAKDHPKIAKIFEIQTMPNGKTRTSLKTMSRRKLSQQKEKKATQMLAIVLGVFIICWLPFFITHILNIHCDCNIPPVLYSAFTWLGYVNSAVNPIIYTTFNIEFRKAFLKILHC
Sequence of 5-hydroxytryptamine receptor 6 (P50406 whole entry): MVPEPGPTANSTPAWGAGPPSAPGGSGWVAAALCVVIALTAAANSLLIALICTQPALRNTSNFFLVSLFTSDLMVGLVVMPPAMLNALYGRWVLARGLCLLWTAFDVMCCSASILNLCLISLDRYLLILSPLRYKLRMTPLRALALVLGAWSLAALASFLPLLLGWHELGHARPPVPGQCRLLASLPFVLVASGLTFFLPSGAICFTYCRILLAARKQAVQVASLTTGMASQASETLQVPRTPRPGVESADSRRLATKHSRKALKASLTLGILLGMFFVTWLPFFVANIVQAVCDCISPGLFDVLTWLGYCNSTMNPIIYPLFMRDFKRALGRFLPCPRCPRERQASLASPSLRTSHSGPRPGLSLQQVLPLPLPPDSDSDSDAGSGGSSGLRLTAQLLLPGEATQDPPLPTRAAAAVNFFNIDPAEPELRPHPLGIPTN
Sequence of 5-hydroxytryptamine receptor 2A (P28223 whole entry): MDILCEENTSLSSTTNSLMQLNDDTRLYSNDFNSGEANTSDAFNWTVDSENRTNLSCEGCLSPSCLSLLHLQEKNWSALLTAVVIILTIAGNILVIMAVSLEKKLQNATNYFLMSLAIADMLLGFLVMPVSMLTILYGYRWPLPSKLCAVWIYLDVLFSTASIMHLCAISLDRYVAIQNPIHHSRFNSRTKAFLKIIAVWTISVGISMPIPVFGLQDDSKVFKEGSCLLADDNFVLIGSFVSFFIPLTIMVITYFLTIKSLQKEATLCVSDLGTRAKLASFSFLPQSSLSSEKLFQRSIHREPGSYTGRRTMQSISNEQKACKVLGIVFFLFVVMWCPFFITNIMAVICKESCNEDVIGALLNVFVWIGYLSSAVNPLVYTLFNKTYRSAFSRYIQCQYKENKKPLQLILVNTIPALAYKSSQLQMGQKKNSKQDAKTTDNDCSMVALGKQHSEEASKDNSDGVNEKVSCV

Compound: O=C(O)C1N=C(c2ccccc2)c2cc(Cl)ccc2NC1=O (centres undefined)
- Activity (Mus musculus [1]): Active

Compound: Cc1cc(C)c(OCCOCCN2CCN(Cc3ccccc3)CC2)c(C)c1.Cl.Cl
- inhibition [2]: inactive
- Ki [3]: 0.498 µM
- Ki [4]: > 5 µM
- Time (Mus musculus [5]): 182.4 s
- inhibition (D(2) dopamine receptor): inactive
- Activity (Mus musculus [6]): Active
- Ki [7]: 3.16 µM
- Time (Mus musculus [8]): 157.5 s
- inhibition [9]: inactive
- Time (Mus musculus [10]): 176.5 s
- Activity (Mus musculus [11]): Non-Toxic

Compound: CC1CCN(CC[C@H]2CCCN2S(=O)(=O)c2cccc(O)c2)CC1
- Emax [12]: -1%
- Emax [13]: -1%
